Assay results: ChEMBL document CHEMBL1143060, “Synthesis and pharmacological investigation of novel 4-benzyl-1-substituted-4H-[1,2,4]triazolo[4,3-a]quinazolin-5-ones as new class of H1-antihistaminic agents” (2007)

Experiments:
Format in all cases: functional
Mus musculus [1] = assay: Sedative-hypnotic activity in Swiss Albino mouse assessed as reduction of locomotor activity at 5 mg/kg, po after 3 hrs; set-up: scale not given: the % may be the effect or the level left
Summary of the method: (§1)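 Locomotor activity was scored at 1, 2 and 3 h after dosing, and percent reduction in locomotor activity was calculated. Significance versus control was tested by Student's t test. Animals were housed at 45–55% relative humidity on a 12 h light/dark cycle, fed standard feed, and acclimatized for one week before use.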

Cavia porcellus = assay: Antihistaminic activity in Dunkin-Hartley guinea pig assessed as protection against histamine-induced bronchospasm at 10 mg/kg, po
Summary of the method: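 Male Dunkin Hartley guinea pigs (250–300 g), fasted 12 h, six per group, dosed orally at 10 mg/kg in 1% CMC. They were then challenged in a closed transparent cage with nebulized histamine aerosol (0.2% aqueous histamine acid chloride, 3 ml). Preconvulsion onset time was recorded, and animals stable >6 min counted as protected. Mean preconvulsion time versus control was expressed as percent protection.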

Mus musculus [2] = assay: Sedative-hypnotic activity in Swiss Albino mouse assessed as reduction of locomotor activity at 5 mg/kg, po after 2 hrs; set-up: scale not given: the % may be the effect or the level left; summary of the method: as §1
Mus musculus [3] = assay: Sedative-hypnotic activity in Swiss Albino mouse assessed as reduction of locomotor activity at 5 mg/kg, po after 1 hrs; set-up: scale not given: the % may be the effect or the level left; summary of the method: as §1

Row | SMILES | Activity (Mus musculus [1]) | Activity (Cavia porcellus) | Activity (Mus musculus [2]) | Activity (Mus musculus [3])
1 | CN(C)CC[C@@H](c1ccccc1)c1ccccn1.O=C(O)/C=C\C(=O)O [PHENIRAMINE MALEATE] | 22% | 71% | 32% | 37%
2 | CCCc1nnc2n(Cc3ccccc3)c(=O)c3ccccc3n12 | 11% | 73.87% | 15% | 9%
3 | O=c1c2ccccc2n2cnnc2n1Cc1ccccc1 | 4% | 73.99% | 9% | 6%
4 | O=c1c2ccccc2n2c(CN3CCCC3)nnc2n1Cc1ccccc1 | 8% | 73.69% | 12% | 8%
5 | O=c1c2ccccc2n2c(CCl)nnc2n1Cc1ccccc1 | 4% | 72.96% | 7% | 5%
6 | O=c1c2ccccc2n2c(CN3CCCCC3)nnc2n1Cc1ccccc1 | 8% | 73.93% | 15% | 9%
7 | Cc1nnc2n(Cc3ccccc3)c(=O)c3ccccc3n12 | 6% | 76.08% | 11% | 6%
8 | O=c1c2ccccc2n2c(CN3CCOCC3)nnc2n1Cc1ccccc1 | 6% | 74.1% | 13% | 7%
9 | CN1CCN(Cc2nnc3n(Cc4ccccc4)c(=O)c4ccccc4n23)CC1 | 7% | 74.83% | 17% | 8%
10 | O=c1c2ccccc2n2c(CN3CCNCC3)nnc2n1Cc1ccccc1 | 8% | 74.44% | 14% | 6%
11 | CCc1nnc2n(Cc3ccccc3)c(=O)c3ccccc3n12 | 9% | 74.39% | 12% | 7%
